Here are results for six compounds from ChEMBL document CHEMBL3259586, “Localization and interaction of hydroxyflavones with lipid bilayer model membranes: a study using DSC and multinuclear NMR” (Eur J Med Chem, 2014).

The nature of experiment [1]: Binding affinity to multilamellar vesicles of DPPC assessed as increase in chemical shift anisotropy at 323 K by [31P]-NMR spectroscopic analysis. The gist of the method: (§1)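 Lipid held at 100 mM for NMR samples with flavone at 10 to 50 mM; multilamellar vesicles from chloroform-dissolved DPPC; unilamellar vesicles made by sonicating lipid dispersions at 50% duty cycle until optically clear.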

The test system of experiment [2] is Lipid bilayer. As to the kind of experiment: Binding affinity to DPPC lipid bilayer assessed as decrease in melting temperature by differential scanning calorimetric analysis. In short, it runs like this:
(§2)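 DPPC multilamellar vesicles made from chloroform lipid solution, lipid held at 50 mM, drug/lipid molar ratios 1:20 to 1:2; DSC heating scans give pretransition (Tp) and main transition (Tm) temperatures; repeat scans of the same samples.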
For orientation: Differential scanning calorimetry records heat flow against a reference as temperature is scanned.

Experiment [3] deals with Radical scavenging activity. Description: Antioxidant activity assessed as DPPH radical scavenging activity after 30 mins. It counts as functional. The gist of the method: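 Test compounds at varied concentrations added to methanolic DPPH with 0.1 M Tris-HCl buffer; absorbance read at 517 nm after 30 min incubation; IC50 read graphically from dose-response curves; at least three experiments.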
A general note: The DPPH test is a chemical assay of radical scavenging.

The test system of another experiment is HepG2. As to the kind of experiment: Antiproliferative activity against human HepG2 cells assessed as cell growth at 10^-4 ug/ml after 48 hrs by sulforhodamine B assay relative to control. It counts as functional. Particulars: HepG2, 48 h, read-out: Activity. In short, it runs like this:
(§3)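 Sulforhodamine B assay; cells grown in RPMI 1640 with 10% fetal bovine serum and 2 mM L-glutamine; compounds dissolved in DMSO, diluted into culture medium; incubated 48 h under standard conditions; percent growth inhibition calculated.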
Background: Sulforhodamine B stains cellular protein and so reports cell mass.

The next experiment concerns MCF7. As to the kind of experiment: Antiproliferative activity against human MCF7 cells assessed as cell growth at 10^-4 ug/ml after 48 hrs by sulforhodamine B assay relative to control. To be noted: MCF7, 48 h, read-out: Activity. The class given is functional. In short, it runs like this:
as §3

The test system of a further experiment is K562. Description: Antiproliferative activity against human K562 cells assessed as cell growth at 10^-4 ug/ml after 48 hrs by sulforhodamine B assay relative to control. Particulars: K562, 48 h, read-out: Activity. The class given is functional. In short, it runs like this:
as §3

Experiment [4] is described as follows: Binding affinity to multilamellar vesicles after 2 hrs by centrifugation method.
Experiment [5] is described as follows: Binding affinity to multilamellar vesicles by NMR titration method. The gist of the method:
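NMR titration with drug held at 10 mM and lipid varied 1-10 mM; lipid stock in D2O, drug stock in methanol, both diluted; TSP added as reference; fraction bound derived from chemical shift changes.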

Experiment [6] deals with Lipid bilayer. Description: Binding affinity to DPPC lipid bilayer assessed as pre-transition temperature at 1:20 drug to DPPC molar ratio by differential scanning calorimetric analysis. In short, it runs like this: as §2
The test system of experiment [7] is Lipid bilayer. Description: Binding affinity to DPPC lipid bilayer assessed as pre-transition temperature at 1:10 drug to DPPC molar ratio by differential scanning calorimetric analysis. In short, it runs like this: as §2
Experiment [8] deals with Lipid bilayer. As to the kind of experiment: Binding affinity to DPPC lipid bilayer assessed as pre-transition temperature at 1:5 drug to DPPC molar ratio by differential scanning calorimetric analysis. In short, it runs like this:
as §2

Experiment [9] relates to Lipid bilayer. Description: Binding affinity to DPPC lipid bilayer assessed as pre-transition temperature at 1:2 drug to DPPC molar ratio by differential scanning calorimetric analysis. The gist of the method:
as §2

For experiment [10], the system named is Lipid bilayer. Description: Binding affinity to DPPC lipid bilayer assessed as melting temperature at 1:20 drug to DPPC molar ratio by differential scanning calorimetric analysis. The gist of the method: as §2
The test system of experiment [11] is Lipid bilayer. As to the kind of experiment: Binding affinity to DPPC lipid bilayer assessed as melting temperature at 1:10 drug to DPPC molar ratio by differential scanning calorimetric analysis. The gist of the method: as §2
Experiment [12] relates to Lipid bilayer. Description: Binding affinity to DPPC lipid bilayer assessed as melting temperature at 1:5 drug to DPPC molar ratio by differential scanning calorimetric analysis. In short, it runs like this: as §2
Experiment [13] concerns Lipid bilayer. Description: Binding affinity to DPPC lipid bilayer assessed as melting temperature at 1:2 drug to DPPC molar ratio by differential scanning calorimetric analysis. In short, it runs like this:
as §2

The test system of experiment [14] is Lipid bilayer. As to the kind of experiment: Binding affinity to unilamellar vesicles of DPPC in D2O at 1:5 drug to lipid molar ratio at 323 K by [1H]-NMR spectroscopic analysis. The gist of the method:
as §1

Experiment [15] relates to Lipid bilayer. As to the kind of experiment: Binding affinity to unilamellar vesicles of DPPC in D2O at 1:5 drug to lipid molar ratio at 323 K by [13C]-NMR spectroscopic analysis. The gist of the method: as §1
Experiment [16] can be described thus: Binding affinity to multilamellar vesicles of DPPC at 1:10 to 1:2 drug to lipid molar ratio at 323 K by [31P]-NMR spectroscopic analysis. The gist of the method:
as §1

For experiment [17], the system named is Lipid bilayer. As to the kind of experiment: Binding affinity to unilamellar vesicles of DPPC in D2O at 1:5 drug to lipid molar ratio at 323 K by 2D-NOESY spectroscopic analysis. In short, it runs like this: as §1
The nature of experiment [18]: Binding affinity to multilamellar vesicles at 100 uM after 2 hrs by centrifugation method relative to control.

≈ marks a conversion by molar mass, not a printed value. Calls of active or inactive are those of the source. The rule behind the calls is not given here.

The IC50 is the concentration that inhibits the measured activity by half.

In the case of `O=c1cc(-c2ccccc2)oc2cccc(O)c12` [5-HYDROXYFLAVONE], the Activity result (in [1]; in the experiment on Lipid bilayer [2]) was “Dose-dependent effect” each time. Besides, the IC50 in experiment [3] turned out to be 23.8 µg/mL (≈ 99.9 µM). Further, the growth at 0.0001 µg/mL with HepG2 is 88.8%; with MCF7, 28.6%; in the experiment with K562 it was 26.7%. For the same compound, the Kapp in experiment [4] turned out to be 313 M⁻¹; in [5] it was 229 M⁻¹. Further, the T with Lipid bilayer [6] stood at 32.3 °C; in the experiment with Lipid bilayer [7] it was 32 °C; in the experiment with Lipid bilayer [8], 32 °C; in the experiment on Lipid bilayer [9] it was 30.3 °C. Further, the Tm in the experiment with Lipid bilayer [10] turned out to be 41.1 °C; in the experiment on Lipid bilayer [11] it was 40.7 °C; in the experiment on Lipid bilayer [12], 40.6 °C; with Lipid bilayer [13], 39.6 °C. For the same compound, the outcome in the experiment with Lipid bilayer [14] and with Lipid bilayer [15] was Active.

In the case of `O=c1cc(-c2ccccc2)oc2ccc(O)cc12` [6-HYDROXYFLAVONE], the outcome (in experiment [16]; in the experiment on Lipid bilayer [14]; in the experiment on Lipid bilayer [15]; in the experiment on Lipid bilayer [17]) was Active. Besides, in the experiment with Lipid bilayer [2], the Activity entry is “Dose-dependent effect”. Moreover, the IC50 in experiment [3] stood at 22.1 µg/mL (≈ 92.8 µM). The growth at 0.0001 µg/mL with HepG2 is 82.8%; in the experiment with MCF7, 28.8%; in the experiment with K562, 13.3%. Moreover, the Kapp in [4] amounted to 800 M⁻¹; in [5], 572 M⁻¹. The Tm amounted to 37.4 °C in the experiment on Lipid bilayer [10], 37.3 °C in the experiment with Lipid bilayer [11], 37.1 °C in the experiment with Lipid bilayer [12] and 36.9 °C in the experiment on Lipid bilayer [13].

Regarding `O=c1cc(-c2ccccc2)oc2cc(O)ccc12` [7-HYDROXYFLAVONE], the Activity result (in experiment [1]; in the experiment on Lipid bilayer [2]) was “Dose-dependent effect” in each case. Moreover, in [3], the IC50 turned out to be 24.2 µg/mL (≈ 102 µM). The growth at 0.0001 µg/mL is 98.8% with HepG2, 26.6% in the experiment with MCF7 and 22.3% with K562. The Kapp is 450 M⁻¹ in [4] and 311 M⁻¹ in [5]. For the same compound, the T with Lipid bilayer [6] turned out to be 31.9 °C; in the experiment with Lipid bilayer [7], 31.8 °C; in the experiment on Lipid bilayer [9], 27.4 °C. Moreover, the Tm in the experiment with Lipid bilayer [10] turned out to be 40.7 °C; in the experiment on Lipid bilayer [11], 40.5 °C; in the experiment on Lipid bilayer [12], 40.4 °C; in the experiment with Lipid bilayer [13] it was 39.8 °C. Also, the result with Lipid bilayer [14] and with Lipid bilayer [15] was Active.

On to `O=c1cc(-c2ccccc2)oc2cc(O)c(O)c(O)c12` [BAICALEIN], for which the result (in experiment [16]; in the experiment on Lipid bilayer [14]; with Lipid bilayer [15]; in the experiment on Lipid bilayer [17]) was Active. In addition, the Activity entry in the experiment with Lipid bilayer [2] was “Dose-dependent effect”. Also, the IC50 in experiment [3] was found to be 18.2 µg/mL (≈ 67.3 µM). The growth at 0.0001 µg/mL is 70.6% with HepG2, -8.9% in the experiment on MCF7 and 16.7% with K562. The Kapp in experiment [4] worked out at 252 M⁻¹; in experiment [5] it was 215 M⁻¹. In addition, the T in the experiment on Lipid bilayer [6] amounted to 32.1 °C; with Lipid bilayer [7], 30.2 °C; in the experiment on Lipid bilayer [8], 32.9 °C; in the experiment with Lipid bilayer [9] it was 33.8 °C. Besides, the Tm is 40.4 °C in the experiment with Lipid bilayer [10], 39.7 °C in the experiment on Lipid bilayer [11], 40.6 °C in the experiment with Lipid bilayer [12] and 40.9 °C in the experiment on Lipid bilayer [13].

Regarding `O=c1cc(-c2ccccc2)oc2cc(O)cc(O)c12` [CHRYSIN], the result (in experiment [16]; in the experiment with Lipid bilayer [14]; in the experiment on Lipid bilayer [15]) was Active. The Activity result in the experiment on Lipid bilayer [2] was “Dose-dependent effect”. Moreover, in experiment [3], the IC50 was determined as 20.4 µg/mL (≈ 80.2 µM). Further, the growth at 0.0001 µg/mL in the experiment with HepG2 amounted to 76.7%; in the experiment with MCF7, 25.9%; with K562, 38.3%. The Kapp in [4] stood at 759 M⁻¹; in experiment [5], 532 M⁻¹. In addition, the T in the experiment with Lipid bilayer [6] is 31 °C; with Lipid bilayer [7], 30.4 °C; with Lipid bilayer [8], 30.5 °C; in the experiment with Lipid bilayer [9], 31.6 °C. Also, the Tm in the experiment with Lipid bilayer [10] worked out at 40.6 °C; in the experiment with Lipid bilayer [11], 39.8 °C; in the experiment on Lipid bilayer [12] it was 39.9 °C; with Lipid bilayer [13], 40.1 °C.

Consider `O=c1cc(-c2ccccc2)oc2ccccc12` [FLAVONE], for which the result (in [16]; in the experiment on Lipid bilayer [14]; in the experiment on Lipid bilayer [15]) was Active. Besides, the Activity result in the experiment with Lipid bilayer [2] was “Dose-dependent effect”; in experiment [18] it was 80%. The IC50 in [3] is more than 100 µg/mL. For the same compound, the values for the growth at 0.0001 µg/mL with HepG2, in the experiment on MCF7 and in the experiment on K562 were -7.6%, 50.3% and 56.8%, respectively. Further, the Kapp in experiment [4] is 19600 M⁻¹; in [5] it was 1820 M⁻¹. The Tm worked out at 37.2 °C in the experiment with Lipid bilayer [10], 36.7 °C with Lipid bilayer [11], 36.4 °C in the experiment on Lipid bilayer [12] and 36.3 °C with Lipid bilayer [13].
